Measurements collected from several papers.
Each line is one published result; the experiments were not run side by side.
Target: Voltage-gated inwardly rectifying potassium channel KCNH2 (KCNH2, Homo sapiens, UniProt Q12809)

| SMILES | assay | test system | setting | endpoint | result |
| --- | --- | --- | --- | --- | --- |
| CC(=O)N1CCC(C(=O)N2CCN3C(=O)c4cc(-c5ccccc5)ccc4NC(=O)C3C2)CC1 (stereo not drawn) | ion current, inhibitor, patch clamp | HEK293 | 10 µM | inhibition | 4% |
| CN1C[C@H](COc2nccc3c(NCc4ccco4)cc(Cl)nc23)OC1=O | ion current, inhibitor | HEK293 | 30 µM | inhibition | 37.1% |
| Cn1cc2c(C(=O)O)ccc(NS(=O)(=O)c3ccc(OCC4CCC4)c(Cl)c3)c2n1 | ion current | – | – | IC50 | > 10 µM |
| CCCN1CCCC[C@H]1C(=O)Nc1c(C)cccc1C | ion current, inhibitor, patch clamp | – | 100 µM | inhibition | 82.3% |
| COC1=CC(c2ccc[nH]2)=N/C1=C\c1[nH]c(Cc2ccc(OC(F)(F)F)cc2)cc1Cc1ccc(OC(F)(F)F)cc1 | ion current, inhibitor, patch clamp | – | 50 µM | inhibition | 26.6% |
| CCOC(=O)C1=C(CN2CCC[C@@H]2C(=O)Nc2ccc(B(O)O)cc2)NC(c2nccs2)=N[C@H]1c1ccc(F)cc1Br | ion current, inhibitor, patch clamp | HEK293 | 1 µM, pH 7.4 | inhibition | 14.6% |
| NC/C(=C\F)COc1cccc(Cn2c(=S)[nH]c(=O)c3[nH]cnc32)c1 | ion current, inhibitor | – | 10 µM | inhibition | 3.8% |
| COc1cc(N)c(Cl)cc1C(=O)NC1CCN(CCCOc2ccc(F)cc2)CC1OC (stereo not drawn) | ion current, inhibitor, patch clamp | HEK293 | 100 pM, pH 7.4 | inhibition | 3.11% |
| CC(C)(C)c1sc2ncnc(Oc3c(F)cccc3OC(F)(F)F)c2c1-c1ccc(Cl)cc1 | ligand displacement, radioligand | – | 10 µM | inhibition | > 50% |
